{"data": "Published values gathered from unrelated publications", "target": "Broad substrate specificity ATP-binding cassette transporter ABCG2 (ABCG2, Homo sapiens, UniProt Q9UNQ0)", "Residues used in one study (Q9UNQ0 1-655)": "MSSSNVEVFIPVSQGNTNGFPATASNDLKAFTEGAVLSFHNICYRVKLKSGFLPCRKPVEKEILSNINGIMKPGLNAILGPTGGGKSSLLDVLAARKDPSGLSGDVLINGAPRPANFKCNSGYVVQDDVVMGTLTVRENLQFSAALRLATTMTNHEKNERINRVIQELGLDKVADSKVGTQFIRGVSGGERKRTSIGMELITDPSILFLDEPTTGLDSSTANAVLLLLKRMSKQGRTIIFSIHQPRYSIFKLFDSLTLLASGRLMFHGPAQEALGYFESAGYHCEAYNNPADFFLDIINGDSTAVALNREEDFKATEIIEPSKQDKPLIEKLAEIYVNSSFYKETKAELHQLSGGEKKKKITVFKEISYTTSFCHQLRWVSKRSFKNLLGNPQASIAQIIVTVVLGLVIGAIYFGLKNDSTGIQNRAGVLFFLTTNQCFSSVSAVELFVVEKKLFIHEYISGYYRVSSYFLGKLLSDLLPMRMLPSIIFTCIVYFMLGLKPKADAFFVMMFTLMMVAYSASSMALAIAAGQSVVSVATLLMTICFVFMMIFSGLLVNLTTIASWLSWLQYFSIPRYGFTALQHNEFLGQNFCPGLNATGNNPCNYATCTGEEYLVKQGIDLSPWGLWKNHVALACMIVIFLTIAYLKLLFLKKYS", "note": "Protocols differ between the studies behind these lines."}
{"SMILES": "N#C/C(=C/c1cc(Cl)cc(Cl)c1)c1cccnc1", "assay": "ligand displacement", "setting": "10 µM", "endpoint": "inhibition", "value": "~55%"}
{"SMILES": "CC(C)[C@H]1Cn2ncc(-c3ccc(C(=O)N4CCCc5ccccc54)cc3)c2CN1C(=O)Cc1ccccc1", "test system": "dog, MDCK-MDR1", "endpoint": "Papp B→A", "value": "11.9 ×10⁻⁶ cm/s"}
{"SMILES": "CN(C(=O)n1cnc(-c2ccc[n+]([O-])c2)c1)C1CCCCC1", "assay": "transporter uptake, inhibitor", "test system": "MDCK-II", "setting": "10 µg/mL", "endpoint": "inhibition", "value": "13%"}
{"SMILES": "C[C@@H](C(=O)N1Cc2c(-c3ccc(C(=O)N4CCCc5ccccc54)cc3)cnn2C[C@@H]1C)c1ccccc1", "test system": "dog, MDCK-MDR1", "endpoint": "Papp B→A", "value": "13.3 ×10⁻⁶ cm/s"}
{"SMILES": "O=c1cc(-c2ccccc2)oc2cc(O)cc(O)c12", "assay": "transporter uptake, inhibitor", "test system": "Caco-2", "setting": "100 µM, 2 h", "endpoint": "inhibition", "value": "92%"}
{"SMILES": "C/C(O)=C(\\C#N)C(=O)Nc1ccc(C(F)(F)F)cc1", "test system": "Caco-2", "setting": "1 µM, 2 h, pH 7.4", "endpoint": "Papp A→B", "value": "5.51 ×10⁻⁶ cm/s"}
{"SMILES": "CC(=O)c1cc(C(=O)N[C@@H](C)Cn2ccc(-c3ccc(C#N)c(Cl)c3)n2)[nH]n1", "assay": "transporter uptake, inhibitor", "setting": "cell membranes", "endpoint": "Ki", "value": "0.56 µM"}
{"SMILES": "CN(CCC(=O)O)C(=O)c1ccc2c(c1)CC[C@@H]1[C@@H]2CC[C@]2(C)C(c3cncc(F)c3)=CC[C@@H]12", "assay": "transporter uptake, inhibitor", "endpoint": "IC50", "value": "7.6 µM"}
{"SMILES": "C=C[C@@H]1C[C@]1(NC(=O)[C@@H]1C[C@@H]2CN1C(=O)[C@H](C(C)(C)C)NC(=O)O[C@@H]1C[C@H]1CCCCCc1nc3ccc(OC)cc3nc1O2)C(=O)NS(=O)(=O)C1CC1", "assay": "transporter uptake, inhibitor", "setting": "cell membranes", "endpoint": "Ki", "value": "4 µM"}
{"SMILES": "O=C(O)CSc1nnc(Br)n1-c1ccc(C2CC2)c2ccccc12", "assay": "transporter uptake, inhibitor", "test system": "Caco-2", "setting": "3 µM, 2 h", "endpoint": "inhibition", "value": "18%"}
